Bioassay records as filed in PubChem.
Hits are enriched below; roughly 3.3% of the tested compounds scored in any of these assays.
Arr AP2 block: inhibitors of human beta-arrestin and AP2 interaction; actives 0.31% (n = 340,000); AID 504490; FITC-arrestin peptide / GST-AP2 beads, flow cytometry; AP2 beta2 appendage carries R879A mutation; inhibition, % at 10 µM;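 active = inhibition above a set limit, near 3 SD of compounds lacking own fluorescence, cut at about 54% in these data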;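 also: plate controls were DMSO wells for no effect and 5 µM unlabelled arrestin peptide for full effect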
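System: GST-AP2 R879A glutathione beads. Medium: PBS with 0.05% Tween 20 and 0.1% BSA. Also added: FITC-arrestin peptide, 50 nM. Incubation: 12 min plus 1 h, RT. Measured by: high-throughput flow cytometry of beads, ex 488, em 535 nm. Evaluation: percent drop in bead-associated FITC signal.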
m5-HT2A agonist: activates the mouse 5-HT2A serotonin receptor. P35363. CHO-K1 mHTR2A beta-arrestin complementation, luminescence; percent of 30 µM serotonin response. activation, % at 7.6 µM. actives 0.66% (n = 360,000);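 active = activation above a run cutoff, the mean activation of all tested compounds plus 3 SD, cut at about 14% in these data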;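 also: 0% = plate median of compound wells and 100% = 30 µM serotonin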
CendR NRP1 mod: alters CendR peptide binding to human NRP-1; O14786; FAM-RPARPAR peptide binding to NRP-1, fluorescence polarization; inhibition, % at 25 µM; actives 0.85% (n = 360,000);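 active = inhibition or corrected inhibition above about 18%, plus a signal ratio from 0.5 to 1.5, limit read from the data, passing the limit was not always enough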
Target sequence (O14786 whole entry, looked up): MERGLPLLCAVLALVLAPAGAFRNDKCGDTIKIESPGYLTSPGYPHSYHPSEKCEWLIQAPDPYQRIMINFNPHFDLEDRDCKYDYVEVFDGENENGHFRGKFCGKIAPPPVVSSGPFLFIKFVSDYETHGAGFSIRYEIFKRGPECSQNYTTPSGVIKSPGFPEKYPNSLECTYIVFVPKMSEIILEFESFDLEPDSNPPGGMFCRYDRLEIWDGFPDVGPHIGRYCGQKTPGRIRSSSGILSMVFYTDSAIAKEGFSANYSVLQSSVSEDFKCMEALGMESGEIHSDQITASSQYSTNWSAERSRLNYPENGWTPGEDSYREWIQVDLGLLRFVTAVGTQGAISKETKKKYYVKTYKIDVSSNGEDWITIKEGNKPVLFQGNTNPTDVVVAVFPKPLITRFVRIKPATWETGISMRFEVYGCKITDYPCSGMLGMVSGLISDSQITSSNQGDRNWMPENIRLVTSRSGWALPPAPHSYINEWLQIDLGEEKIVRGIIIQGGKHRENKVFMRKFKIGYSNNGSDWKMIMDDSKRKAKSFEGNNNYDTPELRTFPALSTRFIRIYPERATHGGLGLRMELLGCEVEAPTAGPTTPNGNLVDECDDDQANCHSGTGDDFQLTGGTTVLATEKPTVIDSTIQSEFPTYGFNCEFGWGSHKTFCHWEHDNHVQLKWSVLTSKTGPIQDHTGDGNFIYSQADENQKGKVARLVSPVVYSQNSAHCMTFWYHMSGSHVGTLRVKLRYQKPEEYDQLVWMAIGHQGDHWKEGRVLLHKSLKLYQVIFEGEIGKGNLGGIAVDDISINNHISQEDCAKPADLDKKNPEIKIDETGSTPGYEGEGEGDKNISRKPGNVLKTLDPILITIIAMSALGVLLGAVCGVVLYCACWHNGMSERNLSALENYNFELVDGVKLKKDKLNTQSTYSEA
Lipid droplet: hepatic lipid droplet formation modulation; inhibition, % at 6.5 µM; actives 0.4% (n = 240,000); AML12 mouse hepatocytes, oleate lipid droplets, BODIPY imaging;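 active = lipid droplet intensity inhibited by at least 50%, with more than 500 cells counted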
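material = mouse AML12 hepatocyte cell line, fixed after treatment | also added = 100 µM oleic acid challenge | doses = compound at 6.5 µM only | schedule = overnight exposure | technique = Image-based BODIPY and DAPI two-channel analysis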
PfM18AAP inh: PfM18AAP enzyme inhibition | AID 1822 | actives 1.2% (n = 290,000) | recombinant PfM18AAP, H-Glu-NHMec fluorogenic cleavage | inhibition, % at 7.35 µM;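 active = inhibition above the campaign mean inhibition over all tested compounds plus 3 SD, cut at about 28% in these data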;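 also: 0% = plate median of test compound wells and 100% = 2 mM ZnCl2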
HGIII-sPLA2 inh: Blocks human group III sPLA2 activity | inhibition, % at 12.2 µM | QFRET BODIPY PC-A2 liposome hydrolysis, fluorescence | Q9NZ20 | actives 0.56% (n = 370,000);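 active = inhibition above mean plus 3 SD of compounds lying within the high and low control bounds, cut at about 19% in these data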;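 also: 0% = median of test compound wells and 100% = no enzyme DMSO wells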
Lipid drop inh: hepatic lipid droplet formation inhibition, confirmed; AML12 mouse hepatocytes, BODIPY lipid droplet imaging; droplets induced with 100 µM oleic acid; shares compounds with Lipid droplet; AID 463183; inhibition, % at 5.2 µM; actives 65% (n = 870);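 active = inhibition of lipid droplet metric at least 50%, with more than 300 cells in each of four replicates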;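 also: plate controls were DMSO with oleic acid for no effect and 5 µM Triacsin-C for full effect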
AML12 tox img: counter-screen for cytotoxicity in AML12 mouse hepatocytes; shares compounds with Lipid droplet; DAPI nuclear morphology cytotoxicity imaging; stronger effect = higher value; cells fed 100 µM oleate overnight; z-score at 5 µM; actives 3% (n = 870); AID 463200; in the data active = z-score above about 6.3;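 also: compound exposure lasted overnight at 37 °C before fixation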
AML12 tox ATP: confirmation of cytotoxicity in AML12 mouse hepatocytes; shares compounds with Lipid droplet; AML12 mouse hepatocyte viability, ATP luminescence; cells loaded with 100 µM oleic acid; cytotoxicity, % at 50 µM; 530 tested, under 10 active;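 active = cytotoxicity above 50% in each of four replicates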;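 also: compound exposure lasted overnight at 37 °C before the ATP read; 0% = DMSO-treated cells and 100% = wells with no cells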
* hit, by the source's call; x = no result given.

SMILES	Arr AP2 block	m5-HT2A agonist	CendR NRP1 mod	Lipid droplet	PfM18AAP inh	HGIII-sPLA2 inh	Lipid drop inh	AML12 tox img	AML12 tox ATP
CCOc1ccc(CCNC(=O)COC(=O)c2c(C)nn(-c3ccccc3)c2C)cc1OCC	-8	1	-38	86*	6	5	110*	-0.39	15
COc1cc2c(cc1NC(=S)Nc1cccc(C)c1)oc1ccccc12	-10	-2	-3	-24	1	7	x	x	x
Cc1ccc(-c2nc3ccccc3c(=O)n2O)cc1	33	-1	-7	x	3	2	x	x	x
COc1ccc(C2(c3ccc(OC)cc3)NC(=O)N(CC(=O)Nc3ccc(OC)c(OC)c3)C2=O)cc1	28	2	4	52*	4	-15	74*	-1.3	18
CCOc1ccc(CN2CCN(CC(O)Cn3c4ccccc4c4ccccc43)CC2)cc1 (stereo not given)	2	2	5	-14	1	-1	x	x	x
COc1cccc(NC(=O)c2ccccc2N2C(=O)C3C4C=CC(C4)C3C2=O)c1 (stereo not given)	-6	2	-4	3	-2	3	x	x	x
O=C(CSC1=NC2(CCCCCC2)N=C1c1ccccc1)Nc1ccc2c(c1)OCCO2	0	-7	-12	59*	-3	-1	69*	-0.48	-23
COC(C[C@@H](O)C[C@@H](O)COCc1ccccc1)OC	3	-1	2	113*	x	-4	1	0.34	x
CC(=O)N1CCN(c2ccc(NCc3ccc(Br)o3)cc2)CC1	9	-1	10	x	x	6	x	x	x
Cc1ccc(NC(=O)CN(C)CC(=O)Nc2ccc(N3CCOCC3)cc2)c(C)c1	-2	0	2	53*	6	4	84*	-0.99	x
O=C(N[C@H](Cc1ccccc1)C(=O)N1CCN(CC(=O)N2CCCC2)CC1)[C@H]1O[C@@H](n2ccc(=O)[nH]c2=O)[C@H](O)[C@@H]1O	x	x	x	x	x	8	x	x	x
C[C@@H]1CN([C@@H](C)CO)C(=O)CCCn2nncc2CO[C@@H]1CN(C)C(=O)c1ccccc1	x	-1	-14	x	x	5	x	x	x
O=C(Nc1ccccc1N1CCCC1)c1cc(=O)[nH]c2ccccc12	-9	-1	-11	x	x	-2	x	x	x
CCN(CC)c1ccc(NC(=O)CCc2nnc3ccc(N4CCCC4)nn23)c(C)c1	18	-3	-9	72*	25	4	98*	-0.66	13
Cc1ccccc1CN1CCCCC(NC(=O)C2CCCC2)C1=O (stereo not given)	x	x	x	x	x	16	x	x	x
O=S(=O)(c1ccc(N2CCOCC2)c(Cl)c1)N1CCOCC1	17	6	-1	2	-4	5	x	x	x
Cn1c(=O)c(C(=O)COC(=O)c2cc(C3CC3)nc3ccccc23)c(N)n(Cc2ccccc2)c1=O	x	x	x	55*	2	-22	82*	-0.96	x
COc1ccc(CCNC(=O)Cc2cccc(C(F)(F)F)c2)cc1OC	23	2	9	64*	8	3	84*	-1.3	12
O=C(Oc1cccc(/C=N/Nc2nc(Nc3ccccc3)nc(N3CCOCC3)n2)c1)c1ccco1	9	-3	8	120*	-6	-22	42	13*	x
CCC(C)(C)NC(=O)C(c1sccc1C)N(Cc1ccco1)C(=O)c1csnn1 (stereo not given)	0	-9	8	58*	2	-1	70*	-0.47	12
CCOc1ccc(CCNC(=O)Nc2ccccc2C)cc1OCC	24	5	2	104*	4	7	101*	0.0074	7
CCCCCc1cc(=O)oc2c(C(CCN3CCCC(C)C3)c3ccc(N(C)C)cc3)c(OC)cc(OC)c12 (stereo not given)	23	-15	10	62*	x	x	11	0.22	x
CC[C@]1(c2ccc(C)cc2)C(=O)N(C(=O)OC(C)C)N1C(=O)OC(C)C	x	x	x	x	x	2	x	x	x
NC(=O)CC(NC(=O)Cc1cccc2ccccc12)c1ccc(N2CCN(c3ccc(F)cc3)CC2)c([N+](=O)[O-])c1 (stereo not given)	16	-3	2	53*	x	2	18	-0.64	x
CCOc1nc2cccc(C(=O)O)c2n1Cc1ccc(-c2ccccc2-c2nn[nH]n2)cc1	x	x	x	x	x	2	x	x	x
SMILES	Arr AP2 block	m5-HT2A agonist	CendR NRP1 mod	Lipid droplet	PfM18AAP inh	HGIII-sPLA2 inh	Lipid drop inh	AML12 tox img	AML12 tox ATP
Cc1ccc(CNC(=O)COC(=O)c2c(C)noc2C)cc1	-5	2	1	-6	12	-2	x	x	x
CCCCN1C(=O)/C(=C/C=C2\Oc3ccccc3N2CC)SC1=S	3	7	131	69*	2	-4	113*	-0.5	14
Cc1ccc(-n2cccc2/C=C2/NC(=O)N(CC(=O)Nc3cccc(C)c3)C2=O)cc1	-1	2	-21	90*	-2	-10	110*	0.011	12
CCOC(=O)c1cc(CC)sc1NC(=O)C1CC(=O)NN1Cc1ccccc1 (stereo not given)	6	-6	7	82*	2	-5	110*	-0.28	-3
N#Cc1c(/N=C/c2ccco2)sc2c1CCC2	3	-1	-16	2	13	-1	x	x	x
O=C(N/N=C/c1ccc(OC(F)F)cc1OC(F)F)c1ccc(Br)cc1	4	-10	7	-13	0	-4	x	x	x
CCOc1ccc(-c2nonc2NC(=O)c2ccco2)cc1	8	5	-2	74*	-2	-6	93*	-0.94	14
Cc1ccc(NC(=S)NNC(=O)c2c(Cl)c(C)nn2C)cc1	1	-1	1	-8	4	0	x	x	x
COc1ccccc1NC1=C(N2CCCCC2)C(=O)c2ccccc2C1=O	4	8	-25	69*	-6	x	40	-0.26	x
Cc1cc(C)nc(NCCO)n1	21	1	1	81*	3	-1	30	-0.23	x
O=C(NCc1ccc2c(c1)OCO2)c1cc(-c2ccccc2)c(N2CCOCC2)s1	-7	-4	8	73*	0	x	109*	-1.1	-8
COc1ccc(N=C2C(=Nc3ccc(OC)cc3)N(c3ccc(OC)cc3)C(=S)N2C(=O)c2ccc(OC)cc2)cc1	1	-1	-10	87*	-3	3	113*	-0.62	8
